Reference: ChEMBL document CHEMBL2390928
The source made the active and inactive calls. The calls are words filed in the database; no cut-off is given here.

How the values were obtained:
Bos taurus = species on record: Bos taurus; assay: Displacement of [3H]-colchicine from bovine brain tubulin at 5 uM after 10 mins relative to control
Summary of the method: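 Electrophoretically homogeneous bovine brain tubulin, 1.0 µM, incubated 10 min at 37 °C with 5.0 µM [3H]colchicine and 5.0 µM inhibitor; colchicine binding inhibition expressed as percent ± SD.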

[1] = Inhibition of bovine brain tubulin assembly after 20 mins by spectrophotometric analysis; parameters: species or system Bos taurus
Summary of the method: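 Electrophoretically homogeneous bovine brain tubulin is used at 10 µM (1.0 mg/mL) with varying inhibitor concentrations. After 15 min preincubation at 30 °C, 0.4 mM GTP is added.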

[2] = Growth inhibition of human EKVX cells; assay type: functional
HOP-62 = assay: Growth inhibition of human HOP62 cells; assay type: functional
SW-620 = assay: Growth inhibition of human SW620 cells; assay type: functional
[3] = Growth inhibition of human HCC2998 cells; assay type: functional; details: HCC 2998
MDA-MB-435 [4] = assay: Growth inhibition of human MDA-MB-435 cells; assay type: functional
SK-OV-3 [5] = assay: Cytotoxicity against human SKOV3 cells assessed as growth inhibition after 48 hrs by SRB assay; assay type: functional, cell-based; details: SK-OV-3, 48 h
MCF7 = assay: Growth inhibition of human MCF7 cells; assay type: functional
MDA-MB-468 = assay: Growth inhibition of human MDA-MB-468 cells; assay type: functional
SK-MEL-5 = assay: Growth inhibition of human SK-MEL-5 cells; assay type: functional
SF-268 = assay: Growth inhibition of human SF268 cells; assay type: functional
NCI-H460 = assay: Growth inhibition of human NCI-H460 cells; assay type: functional
HCT-15 = assay: Growth inhibition of human HCT15 cells; assay type: functional
PC-3 = assay: Growth inhibition of human PC3 cells; assay type: functional
Malme-3M = assay: Growth inhibition of human MALME-3M cells; assay type: functional
SF-295 = assay: Growth inhibition of human SF295 cells; assay type: functional
BT-549 = assay: Growth inhibition of human BT549 cells; assay type: functional
MDA-MB-231 = assay: Growth inhibition of human MDA-MB-231 cells; assay type: functional
OVCAR-3 = assay: Growth inhibition of human OVCAR3 cells; assay type: functional
HOP-92 = assay: Growth inhibition of human HOP92 cells; assay type: functional
OVCAR-8 = assay: Growth inhibition of human OVCAR8 cells; assay type: functional
TK-10 = assay: Growth inhibition of human TK10 cells; assay type: functional
SNB-75 = assay: Growth inhibition of human SNB75 cells; assay type: functional
SK-MEL-28 = assay: Growth inhibition of human SK-MEL-28 cells; assay type: functional
RXF 393 = assay: Growth inhibition of human RXF393 cells; assay type: functional
Hs-578T = assay: Growth inhibition of human Hs578T cells; assay type: functional
RPMI-8226 = assay: Growth inhibition of human RPMI8226 cells; assay type: functional
HeLa [6] = assay: Cytotoxicity against human HeLa cells assessed as growth inhibition after 48 hrs by SRB assay; assay type: functional, cell-based
SK-MEL-2 = assay: Growth inhibition of human SK-MEL-2 cells; assay type: functional
A549 = assay: Growth inhibition of human A549 cells; assay type: functional
HL-60(TB) = assay: Growth inhibition of human HL-60(TB) cells; assay type: functional
LOX IMVI = assay: Growth inhibition of human LOXIMVI cells; assay type: functional
SR = assay: Growth inhibition of human SR cells; assay type: functional
HT-29 = assay: Growth inhibition of human HT-29 cells; assay type: functional
ACHN = assay: Growth inhibition of human ACHN cells; assay type: functional
SN12C = assay: Growth inhibition of human SN12C cells; assay type: functional
OVCAR-4 = assay: Growth inhibition of human OVCAR4 cells; assay type: functional
CCRF-CEM = assay: Growth inhibition of human CCRF-CEM cells; assay type: functional
786-0 = assay: Growth inhibition of human 786-0 cells; assay type: functional
OVCAR-5 = assay: Growth inhibition of human OVCAR5 cells; assay type: functional
NCI-H226 = assay: Growth inhibition of human NCI-H226 cells; assay type: functional
M14 = assay: Growth inhibition of human M14 cells; assay type: functional
K562 = assay: Growth inhibition of human K562 cells; assay type: functional
MOLT-4 = assay: Growth inhibition of human MOLT4 cells; assay type: functional
KM12 = assay: Growth inhibition of human KM12 cells; assay type: functional
NCI-H23 = assay: Growth inhibition of human NCI-H23 cells; assay type: functional
COLO 205 = assay: Growth inhibition of human COLO205 cells; assay type: functional
U-251 = assay: Growth inhibition of human U251 cells; assay type: functional
UACC-62 = assay: Growth inhibition of human UACC62 cells; assay type: functional
NCI-H522 = assay: Growth inhibition of human NCI-H522 cells; assay type: functional
UO-31 = assay: Growth inhibition of human UO31 cells; assay type: functional
DU-145 = assay: Growth inhibition of human DU145 cells; assay type: functional
MDA-MB-435 [7] = assay: Cytotoxicity against human MDA-MB-435 cells assessed as growth inhibition after 48 hrs by SRB assay; assay type: functional, cell-based; details: MDA-MB-435, 48 h
SK-OV-3 [8] = assay: Growth inhibition of human SKOV3 cells; assay type: functional
SF-539 = assay: Growth inhibition of human SF539 cells; assay type: functional
HCT-116 = assay: Growth inhibition of human HCT116 cells; assay type: functional
MDA-MB-435 [9] = assay: Cell cycle arrest in human MDA-MB-435 cells assessed as increase in accumulation at G2/M phase at 44.1 to 73.5 nM after 18 hrs by FACS flow cytometric analysis; assay type: functional, cell-based
Summary of the method: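 Cells harvested, stained with Krishan's reagent (propidium iodide), analysed by flow cytometry; propidium iodide intensity plotted against event count to give cell cycle distribution.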

[10] = Induction of interphase microtubule depolymerization in rat A10 cells after 18 to 24 hrs by indirect immunofluorescence assay; assay type: cell-based
Summary of the method: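 Rat aortic smooth muscle A-10 cells are treated for 18 h, fixed in cold methanol, and stained for microtubules with a β-tubulin antibody by indirect immunofluorescence. […] It is computed per experiment over a wide concentration range, from at least 3 independent experiments, and reported as mean ± SD.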

SNB-19 = assay: Growth inhibition of human SNB19 cells; assay type: functional
NCI-H322M = assay: Growth inhibition of human NCI-H322M cells; assay type: functional
[11] = Growth inhibition of human NCI-ADR-RES cells; assay type: functional
A498 = assay: Growth inhibition of human A498 cells; assay type: functional
[12] = Ratio of EC50 for induction of microtubule depolymerization in rat A10 cells to IC50 for human MDA-MB-435 cells
Summary of the method: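 This ratio divides the A-10 EC50 by the MDA-MB-435 melanoma IC50. […] The IC50 is from the sulforhodamine B proliferation assay, 3–5 independent experiments.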

HeLa [13] = assay: Resistance ratio of IC50 for human HeLa cells expressing beta-3 tubulin to IC50 for human HeLa cells; assay type: functional
Summary of the method: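 HeLa WT βIII cells are HeLa cells transfected with the βIII-tubulin gene. IC50 in this line and in parental HeLa is taken from the sulforhodamine B assay (3–5 independent experiments). Rr is the βIII-line IC50 divided by the parental HeLa IC50.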

SK-OV-3 [14] = assay: Resistance ratio of IC50 for human SKOV3 cells expressing MDR1 to IC50 for human SKOV3 cells; assay type: functional
Summary of the method: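 Relative resistance (Rr) is the IC50 in Pgp-expressing SK-OV-3 MDR-1-6/6 cells divided by the IC50 in parental SK-OV-3 cells.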

## COc1ccc(N(C)c2nc(C)nc3[nH]ccc23)cc1
Bos taurus
  inhibition: 70%
[1]
  IC50: 2600 nM

## COc1ccc(N(C)c2nc(N)nc3[nH]c4ccccc4c23)cc1
[2]
  GI50: 16.7 nM
HOP-62
  GI50: 40 nM
SW-620
  GI50: 19 nM
[3]
  GI50: 23.6 nM
MDA-MB-435 [4]
  GI50: < 10 nM
SK-OV-3 [5]
  IC50: 27.6 nM
MCF7
  GI50: 16.4 nM
MDA-MB-468
  GI50: 26.9 nM
SK-MEL-5
  GI50: 32.3 nM
SF-268
  GI50: 37.7 nM
NCI-H460
  GI50: 30 nM
HCT-15
  GI50: 26.1 nM
PC-3
  GI50: 44.3 nM
Malme-3M
  GI50: 304 nM
SF-295
  GI50: 26 nM
BT-549
  GI50: 94.5 nM
MDA-MB-231
  GI50: 64.6 nM
OVCAR-3
  GI50: 12.9 nM
HOP-92
  GI50: 242 nM
OVCAR-8
  GI50: 42.3 nM
TK-10
  GI50: 56.2 nM
SNB-75
  GI50: 12.7 nM
SK-MEL-28
  GI50: < 10 nM
RXF 393
  GI50: 16.9 nM
Hs-578T
  GI50: 11.5 nM
RPMI-8226
  GI50: 41.1 nM
HeLa [6]
  IC50: 21.3 nM
SK-MEL-2
  GI50: 19.7 nM
A549
  GI50: 36.4 nM
HL-60(TB)
  GI50: 32.2 nM
Bos taurus
  inhibition: 84%
LOX IMVI
  GI50: 68.4 nM
SR
  GI50: < 10 nM
HT-29
  GI50: 31 nM
ACHN
  GI50: 89.6 nM
SN12C
  GI50: 80.1 nM
OVCAR-4
  GI50: 52.7 nM
CCRF-CEM
  GI50: 41.1 nM
786-0
  GI50: 49 nM
[1]
  IC50: 1400 nM
OVCAR-5
  GI50: 51.2 nM
NCI-H226
  GI50: 133 nM
M14
  GI50: 16.6 nM
K562
  GI50: < 10 nM
MOLT-4
  GI50: 47.7 nM
KM12
  GI50: 13.2 nM
NCI-H23
  GI50: 31.8 nM
COLO 205
  GI50: 25.8 nM
U-251
  GI50: 37.3 nM
UACC-62
  GI50: 27 nM
NCI-H522
  GI50: < 10 nM
UO-31
  GI50: 53.7 nM
DU-145
  GI50: 31.4 nM
MDA-MB-435 [7]
  IC50: 14.7 nM
SK-OV-3 [8]
  GI50: 29.9 nM
SF-539
  GI50: 24.2 nM
HCT-116
  GI50: 29.8 nM
MDA-MB-435 [9]
  Activity: Active
[10]
  EC50: 105 nM
SNB-19
  GI50: 50.9 nM
NCI-H322M
  GI50: 64.2 nM
[11]
  GI50: 11.5 nM
A498
  GI50: 15.8 nM

## CCOc1ccc(N(C)c2nc(N)nc3[nH]c4ccccc4c23)cc1
SK-OV-3 [5]
  IC50: 23 nM
[12]
  Ratio: 6.5
HeLa [13]
  Ratio IC50: 0.8
HeLa [6]
  IC50: 23.1 nM
Bos taurus
  inhibition: 82%
SK-OV-3 [14]
  Ratio IC50: 1.3
[1]
  IC50: 1700 nM
MDA-MB-435 [7]
  IC50: 14.4 nM
[10]
  EC50: 83 nM

## CCN(c1ccc(OC)cc1)c1nc(N)nc2[nH]c3ccccc3c12
SK-OV-3 [5]
  IC50: 53 nM
[12]
  Ratio: 8.4
HeLa [13]
  Ratio IC50: 1.4
HeLa [6]
  IC50: 32.8 nM
Bos taurus
  inhibition: 76%
SK-OV-3 [14]
  Ratio IC50: 1.4
[1]
  IC50: 1700 nM
MDA-MB-435 [7]
  IC50: 23.5 nM
[10]
  EC50: 198 nM

## COc1ccc(/C=C\c2cc(OC)c(OC)c(OC)c2)cc1O [COMBRETASTATIN A4]
SK-OV-3 [5]
  IC50: 9.7 nM
HeLa [6]
  IC50: 4.7 nM
[10]
  EC50: 13 nM

## CC(=O)O[C@H]1C(=O)[C@@]2(C)[C@H]([C@H](OC(=O)c3ccccc3)[C@]3(O)C[C@H](OC(=O)[C@H](O)[C@@H](NC(=O)c4ccccc4)c4ccccc4)C(C)=C1C3(C)C)[C@]1(OC(C)=O)CO[C@@H]1C[C@@H]2O [PACLITAXEL]
SK-OV-3 [5]
  IC50: 4.4 nM
